Laboratory results as given in ChEMBL document CHEMBL4765233, “From Lead to Drug Candidate: Optimization of 3-(Phenylethynyl)-1H-pyrazolo[3,4-d]pyrimidin-4-amine Derivatives as Agents for the Treatment of Triple Negative Breast Cancer” (J Med Chem, 2016).

Experiments:
[1] = test system: MDA-MB-231; assay: Antiproliferative activity against human MDA-MB-231 cells assessed as reduction in cell viability incubated for 72 hrs by MTT assay; type: functional, cell-based; details: MDA-MB-231, 72 h
In short: (§1)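 MTT viability assay. ATCC cell lines were grown in designated medium with 10% FBS at 37 °C, 5% CO2. Cells seeded at 1500−30000 per well and incubated 24 h, then exposed to compound (0−10 μg/mL) for 72 h. MTT added for 2−4 h. Formazan dissolved in DMSO (adherent) or acidified SDS overnight (suspension), absorbance read at 570 nm. Triplicates; IC50 calculated.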

[2] = test system: MDA-MB-435; assay: Antiproliferative activity against human MDA-MB-435 cells assessed as reduction in cell viability incubated for 72 hrs by MTT assay; type: functional, cell-based; details: MDA-MB-435, 72 h; in short: as §1
[3] = test system: HepG2; assay: Antiproliferative activity against human HepG2 cells assessed as reduction in cell viability incubated for 72 hrs by MTT assay; type: ADME, cell-based; details: HepG2, 72 h
[4] = test system: MDA-MB-231; assay: Antitumor activity against human MDA-MB-231 cells xenografted in SCID mouse assessed as tumor growth inhibition at 40 mg/kg, po qd for 21 days and measured every 3 days; type: functional; details: MDA-MB-231, po, 504 h, time 21 day
In short: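 SCID mice (5−6 weeks) injected subcutaneously with 100 μL of cells at 5 × 10^7/mL. At 150−200 mm3 mice randomized, 6 per group. Oral compounds given in water with 25% PEG400 plus 5% DMSO; paclitaxel given 10 mg/kg/week iv. Tumor volume a×b²/2 and body weight measured every 3 days. Inhibition rate (c−d)/c×100% against vehicle control.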

[5] = Toxicity in SCID mouse xenografted with MDA-MB-231 cells assessed as change in body weight at 40 mg/kg, po qd for 21 days and measured every 3 days; type: organism-based; details: in vivo, 504 h, dose 40 mg/kg/day, time 21 day
In short: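 Exponential-phase cells washed and injected subcutaneously (5 × 10^6 cells in 100 μL) into 5–6-week SCID mice. At 150–200 mm3, mice randomised to groups of 6. Oral dosing daily in water with 25% PEG400 and 5% DMSO; paclitaxel 10 mg/kg weekly by tail vein. Body weight measured every 3 days and side effects checked daily.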

[6] = Toxicity in SCID mouse xenografted with MDA-MB-231 cells assessed as animal death at 40 mg/kg, po qd for 21 days; type: organism-based; details: in vivo, dose 40 mg/kg/day, time 21 day, read-out: Activity
In short: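 SCID mice aged 5–6 weeks were injected subcutaneously with 100 μL of MDA-MB-231 cells resuspended at 5 × 10^7 per mL. When tumours reached 150–200 mm3, mice were randomised into groups of 3 or 6. Dosing was oral and daily, in sterile water with 25% PEG400 plus 5% DMSO. Side effects were checked daily and body weight every 3 days.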

Structure (SMILES)	IC50 [1]	IC50 [2]	IC50 [3]	inhibition in vivo at 40 mg/kg/day [4]	Activity [5]	mortality at 504 h [6]
Cc1ccc(NC(=O)c2cccc(C(C)(C)C)c2)cc1C#Cc1nn(C2CCN(C)CC2)c2ncnc(N)c12	0.059 µM	0.02 µM	> 10 µM			
Cc1ccc(NC(=O)c2cccc(C(F)(F)F)c2)cc1C#Cc1nn([C@@H]2CCN(C)C2)c2ncnc(N)c12			6.6 µM			
Cc1ccc(NC(=O)c2cc(C(C)(C)C)on2)cc1C#Cc1nn(C2CCN(C)CC2)c2ncnc(N)c12	0.188 µM	0.082 µM	> 10 µM			
CCn1nc(C#Cc2cc(C(=O)Nc3cccc(C(F)(F)F)c3)ccc2C)c2c(N)ncnc21	0.36 µM	0.238 µM	> 10 µM			
Cc1ccc(C(=O)Nc2cccc(C(F)(F)F)c2)cc1C#Cc1nn(CC2CCN(C)C2)c2ncnc(N)c12 (stereo unspecified)	0.041 µM	0.115 µM	3.5 µM			
Cc1ccc(NC(=O)c2ccc(F)c(C(F)(F)F)c2)cc1C#Cc1nn(C2CCN(C)CC2)c2ncnc(N)c12	0.523 µM	0.621 µM	> 10 µM			
Cc1ccc(NC(=O)c2cccc(Cl)c2)cc1C#Cc1nn(C2CCN(C)CC2)c2ncnc(N)c12	0.06 µM	0.733 µM	9.2 µM			
Cc1ccc(NC(=O)c2ccc(C)c(C(F)(F)F)c2)cc1C#Cc1nn(C2CCN(C)CC2)c2ncnc(N)c12	0.044 µM	0.04 µM	> 10 µM	69.8%	-4.5%	0%
Cc1ccc(NC(=O)c2cc(C(F)(F)F)cc(C(F)(F)F)c2)cc1C#Cc1nn(C2CCN(C)CC2)c2ncnc(N)c12	0.051 µM	0.094 µM	7.1 µM			
Cc1ccc(NC(=O)c2cnc(C(C)(C)C)s2)cc1C#Cc1nn(C2CCN(C)CC2)c2ncnc(N)c12	0.078 µM	0.02 µM	> 10 µM	87%	-5.3%	0%
CN1CCC(n2nc(C#Cc3cc(NC(=O)c4cccc(C(F)(F)F)c4)ccc3Cl)c3c(N)ncnc32)CC1	0.947 µM	0.195 µM	> 10 µM			
Cc1ccc(NC(=O)c2cccc(C(F)(F)F)n2)cc1C#Cc1nn(C2CCN(C)CC2)c2ncnc(N)c12	0.509 µM	2.47 µM	> 10 µM			
Cc1ccc(NC(=O)c2cnc(C(C)(C)C)s2)cc1C#Cc1nn(C[C@@H](C)CO)c2ncnc(N)c12	0.034 µM	0.073 µM	> 10 µM			
Cc1ccc(NC(=O)c2cccc(F)c2)cc1C#Cc1nn(C2CCN(C)CC2)c2ncnc(N)c12	0.812 µM	2.07 µM	> 10 µM			
CN1CCC(n2nc(C#Cc3cccc(NC(=O)Nc4cccc(C(F)(F)F)c4)c3)c3c(N)ncnc32)CC1	1.35 µM	0.557 µM	6.2 µM			
Cc1ccc(NC(=O)c2cccc(C(F)(F)F)c2)cc1C#Cc1nn(CC2CCN(C)CC2)c2ncnc(N)c12			3.2 µM			
Cc1ccc(NC(=O)c2cc(C(F)(F)F)ccc2F)cc1C#Cc1nn(C2CCN(C)CC2)c2ncnc(N)c12	0.201 µM	0.117 µM	2.7 µM			
Cc1ccc(NC(=O)c2ccc(C(F)(F)F)cc2)cc1C#Cc1nn(C2CCN(C)CC2)c2ncnc(N)c12	0.854 µM	5.13 µM	> 10 µM			
Cc1ccc(C(=O)Nc2cccc(C(F)(F)F)c2)cc1C#Cc1nn([C@@H]2CCN(C)C2)c2ncnc(N)c12	0.013 µM	0.044 µM	4.6 µM			
Cc1ccc(NC(=O)c2ccnc(C(F)(F)F)c2)cc1C#Cc1nn(C2CCN(C)CC2)c2ncnc(N)c12	0.284 µM	0.183 µM	> 10 µM			
Cc1ccc(NC(=O)c2cccc(C(F)(F)F)c2)cc1C#Cc1nn(CC2CCN(C)C2)c2ncnc(N)c12 (stereo unspecified)			4.7 µM			
Cc1ccc(NC(=O)c2ccc(C)c(C(F)(F)F)c2)cc1C#Cc1nn(C[C@@H](C)CO)c2ncnc(N)c12	0.048 µM	0.123 µM	8.3 µM			
